How the values were obtained:
[1] = test system: WM266-4 cells; test: Transwell Matrigel invasion assay; format: cell-based, human
Procedure, shortened: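 25 × 10^4 WM266-4 cells in suspension were treated with 0.16 or 0.32µM test compound; shMT1-MMP cells got recombinant MMP2 at 25ng/ml. Cells were placed in 8-µm-pore inserts, uncoated or coated with growth-factor-reduced Matrigel, with DMEM plus 5% FBS below. After 24 h, cells on the bottom membrane were fixed in 4% formaldehyde and stained with Coomassie. Stain was extracted in 10% acetic acid and read at […], in triplicate. Invasion % = Matrigel/control insert × 100.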

[2] = biological target: MT1-MMP (Homo sapiens, UniProt P50281); test: MT1-MMP activity assay; format: cell-based; details: WM266-4 cells, 0.32 µM, overnight
Procedure, shortened: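 WM266-4 cells treated overnight with test compound (0.32 µM final). Comparators were a neutralizing antibody (1 μg/ml), recombinant MT1-MMP (0.5 μg/ml) or shMT1-MMP expression. Membranes extracted by three freeze-thaw cycles, sonicated, pelleted (30 min, 13 000 g, 4°C) and resuspended in PBS. Equal protein incubated with fluorogenic substrate Mca-PLGL-Dap(Dnp)-AR-NH2; fluorescence read at Ex/Em […].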

[3] = cited from earlier work
[4] = test system: WM266-4 cells; test: Orthotopic melanoma model: WM266-4 cells intradermally in NOD/SCID mice; format: in vivo
Procedure, shortened: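 Male NOD/SCID mice (5–8 weeks) received 2 × 10^6 luciferase-transduced WM266-4 cells intradermally in dorsal flanks (9 control, 18 treated tumors). Dosing began at about 120 mm3 mean tumor volume: 25 mg/Kg once daily subcutaneously, from 7.5 mg/ml in sterile PBS, filter-sterilized. Tumor volume taken as (w2 × l) × 0.52 and normalized to time 0. Primary tumors resected at day 42. Lung bioluminescence checked twice weekly. Lungs/thymi S100-stained at 30 weeks post-surgery.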

[5] = cited from earlier work; remark: listed apart in the source
[6] = test system: MMP2; test: Gelatin zymography of conditioned medium; format: cell-based, human; details: WM266-4 cells, 0.32 µM
Procedure, shortened: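 WM266-4 cells were treated with 0.32µM test compound or DMSO, and serum-free conditioned medium was collected. Medium was concentrated on a 30K cutoff device, and 10 μg protein was run on 8% SDS-PAGE containing 2 mg/ml gelatin. Gels were washed in 2.5% Triton X-100, then incubated overnight at 37°C in 50 mM Tris-HCl, 5 mM CaCl2, 0.1% Triton X-100, pH 7.8. Gels were Coomassie R250-stained 45 min, then destained.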

[7] = test system: other MMPs; details: cited from earlier work
[8] = test system: WM266-4 cells; test: Scratch migration assay; format: cell-based, human
[9] = test system: melanoma cell lines; test: Cell proliferation assay; format: cell-based, human
Procedure, shortened: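 Crystal violet growth assay. Melanoma cells were kept in DMEM with 10% FCS, 1% glutamine and 1% penicillin-streptomycin. They were seeded at 16,000/cm2 in triplicate and treated with 0.32 µM test compound or DMSO vehicle. shMT1-MMP WM266-4 cells received recombinant MMP2 at 25ng/ml. At each time point cells were fixed in 10% buffered formalin and stained with crystal violet. Growth is expressed relative to controls.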

[10] = test system: RAC1; test: RAC1 activity assay; format: cell-based, human; details: WM266-4 cells, 0.32 µM, 24 hours
Procedure, shortened: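 Cells at 70% confluency were serum-starved in DMEM with 0.5% serum for 24 h, then serum-free for a further 24 h. They were lysed in the G-LISA kit buffer. Equal protein amounts were added to Rac1-GTP-binding wells, and active RAC1 was read at OD 490 nm.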

[11] = test system: prostate cancer; details: cited from earlier work
[12] = biological target: T1, MMP2 (Homo sapiens, UniProt P08253); details: cited from earlier work
T1 sequence (P08253 110-660): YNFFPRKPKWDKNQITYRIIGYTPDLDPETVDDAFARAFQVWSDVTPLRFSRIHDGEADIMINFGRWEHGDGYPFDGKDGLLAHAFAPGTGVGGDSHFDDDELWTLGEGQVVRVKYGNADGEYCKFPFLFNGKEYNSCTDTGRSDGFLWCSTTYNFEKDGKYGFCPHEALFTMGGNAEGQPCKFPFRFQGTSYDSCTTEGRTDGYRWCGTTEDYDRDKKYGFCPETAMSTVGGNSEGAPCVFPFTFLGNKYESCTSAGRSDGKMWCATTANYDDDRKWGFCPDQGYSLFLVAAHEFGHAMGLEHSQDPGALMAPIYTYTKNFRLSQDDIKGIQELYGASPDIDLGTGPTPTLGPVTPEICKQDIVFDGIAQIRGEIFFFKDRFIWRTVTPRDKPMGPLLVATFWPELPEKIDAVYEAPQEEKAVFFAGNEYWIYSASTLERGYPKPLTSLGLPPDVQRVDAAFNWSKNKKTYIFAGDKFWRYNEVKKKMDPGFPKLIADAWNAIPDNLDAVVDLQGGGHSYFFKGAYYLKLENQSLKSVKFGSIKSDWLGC

[13] = WM266-4 cells, recombinant MMP2 25ng/ml

Nc1ccc(Oc2ccc(S(=O)(=O)CC3CS3)cc2)cc1 (stereo not shown) [ND-322]
invasion capacity of WM266-4 melanoma cells ([1]; 0.16 and 0.32 µM, 24 hours, dose dependent): inhibited significantly
MT1-MMP activity [2]: as effective as antibody neutralization and knockdown
tolerability in a model of wound healing [3]: well tolerated
tumor growth compared to controls ([4]; 25 mg/Kg/day subcutaneously, NOD/SCID mice): reduced tumor growth significantly
body weight over time ([4]; 25 mg/Kg/day, NOD/SCID mice): maintained their weight
tolerability of treatment ([4]; 25 mg/Kg/day, NOD/SCID mice): well tolerated
mice presenting with tumor cells in the lungs (lung metastasis) ([4]; 30 weeks post-surgery, control animals 90%): 40%
crossing of the blood/brain barrier [5]: cross the blood/brain barrier
MMP2 activation by gelatin zymography [6]: inhibited MMP2 activation
inhibition of other MMPs [7]: does not inhibit or poorly inhibits
motility (migration) of WM266-4 melanoma cells ([8]; 0.16 and 0.32 µM, dose dependent): inhibited significantly
cell growth of several melanoma cell lines ([9]; 0.32 µM): inhibited cell growth
activity of the small GTPase RAC1 [10]: reduce the activity

O=S(=O)(CC1CS1)c1ccc(Oc2ccccc2)cc1 (stereo not shown) [SB-3CT, reference compound]
crossing of the blood/brain barrier [5]: cross the blood/brain barrier
bone metastasis in a xenograft model of prostate cancer [11]: effectively prevent bone metastasis

TIMP1: tissue inhibitor of matrix metalloproteinase (TIMP)1
residence time bound to MMP2 [12]: 6.9 min

B1: recombinant active MMP2: recombinant active MMP2 added to cells at 25ng/ml (protein, UniProt P08253 110-660, looked up)
72 kDa type IV collagenase: YNFFPRKPKWDKNQITYRIIGYTPDLDPETVDDAFARAFQVWSDVTPLRFSRIHDGEADIMINFGRWEHGDGYPFDGKDGLLAHAFAPGTGVGGDSHFDDDELWTLGEGQVVRVKYGNADGEYCKFPFLFNGKEYNSCTDTGRSDGFLWCSTTYNFEKDGKYGFCPHEALFTMGGNAEGQPCKFPFRFQGTSYDSCTTEGRTDGYRWCGTTEDYDRDKKYGFCPETAMSTVGGNSEGAPCVFPFTFLGNKYESCTSAGRSDGKMWCATTANYDDDRKWGFCPDQGYSLFLVAAHEFGHAMGLEHSQDPGALMAPIYTYTKNFRLSQDDIKGIQELYGASPDIDLGTGPTPTLGPVTPEICKQDIVFDGIAQIRGEIFFFKDRFIWRTVTPRDKPMGPLLVATFWPELPEKIDAVYEAPQEEKAVFFAGNEYWIYSASTLERGYPKPLTSLGLPPDVQRVDAAFNWSKNKKTYIFAGDKFWRYNEVKKKMDPGFPKLIADAWNAIPDNLDAVVDLQGGGHSYFFKGAYYLKLENQSLKSVKFGSIKSDWLGC
rescue of cell invasion in cells expressing shMT1-MMP [1, 13]: rescued
rescue of cell motility in cells expressing shMT1-MMP ([8]; WM266-4 cells, recombinant MMP2 25ng/ml, 24 hours): rescued
rescue of cell growth in cells expressing shMT1-MMP [9, 13]: did not rescue cell growth
